Source: PubChem BioAssay AID588836 (Broad Institute, 2011)
The source made the active and inactive calls. The rule behind the calls is not given here.

Biological target: Scavenger receptor class B member 1 (Mus musculus) (UniProt Q61009)
Test: wild-type mSR-BI cholesteryl ester uptake blockade – wild-type cells, scintillation, powder samples, orthogonal assay for SR-BI HDL uptake inhibitor project, late-stage follow-up (AID 588836)
Settings: CHO mSR-BI cells, [3H]cholesteryl ester HDL uptake, at 1 µM, stronger effect = lower value
Method in brief: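 Test system – CHO-derived mSR-BI cells lacking LDL receptor, overexpressing murine SR-BI · Incubation – 1 h compound preincubation, then 2 h HDL uptake, 37 °C · Signal – liquid scintillation counting of cell-associated [3H]cholesteryl ester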

Sequence of Scavenger receptor class B member 1 (Mus musculus) (Q61009 whole entry, looked up): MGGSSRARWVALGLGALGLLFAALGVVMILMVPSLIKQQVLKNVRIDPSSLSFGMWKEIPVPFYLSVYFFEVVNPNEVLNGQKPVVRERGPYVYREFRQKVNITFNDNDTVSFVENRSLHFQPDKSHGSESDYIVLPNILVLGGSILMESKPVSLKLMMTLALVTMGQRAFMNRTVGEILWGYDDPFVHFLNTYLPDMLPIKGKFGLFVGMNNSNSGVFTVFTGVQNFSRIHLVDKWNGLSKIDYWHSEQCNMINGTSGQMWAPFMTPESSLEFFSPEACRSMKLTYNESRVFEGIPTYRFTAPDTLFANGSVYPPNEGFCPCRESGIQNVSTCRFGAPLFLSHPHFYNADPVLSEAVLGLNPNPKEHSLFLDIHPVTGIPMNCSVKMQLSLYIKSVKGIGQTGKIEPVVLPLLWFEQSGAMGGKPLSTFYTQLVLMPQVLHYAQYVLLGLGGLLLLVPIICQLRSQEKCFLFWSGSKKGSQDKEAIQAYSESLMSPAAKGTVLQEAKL

Row | Structure (SMILES) | HDL cholesterol uptake
1 | Cc1ccc2oc(-c3cccc(NC(=O)c4cc(-n5cnnc5)ccc4Cl)c3)nc2c1 | 54.8%
2 | COc1ccc(-c2nnn(CC(=O)N(C3CCCCC3)C(C)C(=O)NC3CCCC3)n2)cc1OC (stereo not given) | 48.9%
3 | CCC(=O)N1CCc2cc(-c3csc(NC(=O)c4ccco4)n3)ccc21 | 52.6%
4 | O=C(Nc1ccc(Cl)cc1C(=O)c1ccc(Cl)cc1)c1cc(Br)ccc1NS(=O)(=O)c1ccc(Cl)cc1 | 85.2% (inactive)
5 | CCOC(=O)N1CCC(NC(=O)c2ccc3c(c2)N(Cc2ccc(F)cc2)CCS3)CC1 | 45.9%
